Shown are actives, neighbours in structure and some others; about 1.3% of the full set was active somewhere.
GASC-1 inh: inhibitors of GASC-1 histone demethylase, primary screen, biochemical, fluorescence, DELFIA europium; inhibition, % at 2.35 µM; GST-JMJD2C(1-420) H3K9me3 demethylation; AID 2099, 2009; Lysine-specific demethylase 4C (Homo sapiens), Q9H3R0; actives 0.069% (n = 330,000);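 active = more than half of a compound's replicate wells show inhibition beyond 50%, single wells judged on their own value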;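 note: signal counts dimethyl H3K9 product captured on neutravidin plate; 0% = median of DMSO wells and 100% = 0.3 times that DMSO median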
Furin inh: human furin inhibitors, primary screen, biochemical, fluorescence intensity; actives 0.061% (n = 220,000); P09958; AID 463115, 2010; inhibition, % at 20 µM or 30 µM; purified furin, fluorogenic substrate cleavage; in the data active = inhibition above about 25%
NR2E3 ag-1: NR2E3 agonists in two-hybrid cells, primary screen, cell-based, luminescence, CHO-S, Gal4-NCOR/VP16-NR2E3 | Photoreceptor-specific nuclear receptor (Homo sapiens), Q9Y5X4 | luciferase | inhibition of corepressor binding, % at 3.98 µM | actives 0.35% (n = 360,000);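 active = inhibition above the mean of all tested compounds plus 3 SD, cut at about 70% in these data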;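 note: 0% = DMSO with NR2E3 transfected cells and 100% = cells lacking NR2E3 construct; higher means lower luciferase signal from less NR2E3 corepressor binding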
EP2 modulator: EP2 receptor modulators, cAMP readout, primary screen, cell-based, HTRF cAMP, PGE2 stimulation | Prostaglandin E2 receptor EP2 subtype (Homo sapiens), P43116 | EP2-expressing cells, cAMP HTRF FRET, PGE2 co-stimulation | induction, % at 25 µM | actives 0.83% (n = 260,000);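 active = compounds whose cAMP rise, as percent of the full-agonist control response, exceeds 60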;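 note: rat C6 glioma line stably carrying human EP2 under a CMV promoter; the protocol text gives 20 µM as final concentration; 100% = response of wells given 1 µM PGE2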
Target sequence (P43116 whole entry, looked up): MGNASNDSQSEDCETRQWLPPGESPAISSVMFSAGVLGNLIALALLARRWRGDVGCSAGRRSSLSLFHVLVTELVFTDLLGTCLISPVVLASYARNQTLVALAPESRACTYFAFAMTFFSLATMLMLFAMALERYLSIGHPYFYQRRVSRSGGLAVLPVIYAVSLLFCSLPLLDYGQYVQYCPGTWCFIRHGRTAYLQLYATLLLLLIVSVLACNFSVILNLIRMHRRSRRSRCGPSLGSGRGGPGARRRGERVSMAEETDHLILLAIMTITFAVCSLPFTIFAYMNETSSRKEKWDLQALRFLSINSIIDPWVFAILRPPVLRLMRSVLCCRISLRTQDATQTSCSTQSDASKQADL
NR2E3 ag-2: inhibitors of NR2E3-RetCOR corepressor binding, primary screen, NR2E3 agonist project, biochemical, TR-FRET, GST-NR2E3, biotin-RetCOR; Photoreceptor-specific nuclear receptor (Homo sapiens), Q9Y5X4; 1536-well; inhibition of corepressor binding, % at 4.78 µM; actives 0.12% (n = 320,000); AID 2300, 2010;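 active = percent inhibition above the cutoff of mean plus 3 SD of all tested compounds, set per screening campaign, cut at about 20% in these data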;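 note: 0% = DMSO wells and 100% = biotin wells as full block of FRET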
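System: GST-tagged NR2E3 plus biotinylated RetCOR corepressor; Buffer or medium: pH 7.5 Tris-based buffer; Probe or stimulus: RetCOR corepressor, biotinylated, 7 nM; Doses: compound at 4.8 µM, single dose; Schedule: 5 h incubation at 4 °C; Technique: time-resolved FRET; Evaluation: percent inhibition of TR-FRET ratio; Replication: one well per compound, singlicate testing.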
PGE2 EP2 inh: human EP2 receptor antagonists, primary screen, TR-FRET cAMP, C6 glioma cells; Prostaglandin E2 receptor EP2 subtype (Homo sapiens), P43116; C6 glioma cells expressing human EP2; cells stimulated with saturating PGE2; inhibition, % at 25 µM; actives 0.52% (n = 260,000);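 active = percent inhibition above 40 after rounding to a whole number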;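 note: rat C6 glioma host cells with rolipram phosphodiesterase inhibitor present; the protocol text gives 20 µM as final concentration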
NR2E3 ag conf: NR2E3 agonist confirmation in cells, cell-based, luminescence, CHO-S two-hybrid; actives 51% (n = 2,300); shares compounds with NR2E3 ag-1; AID 624378, 2012; inhibition, % at 3.98 µM; CHO-S mammalian two-hybrid NR2E3-NCOR, luciferase luminescence;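 active = average inhibition above a cutoff equal to the mean inhibition of all tested compounds plus one SD, cut at about 70% in these data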;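 note: 0% = DMSO in NR2E3 cells and 100% = DMSO in cells lacking NR2E3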
GAL4-VP16 luc: GAL4-VP16 reporter modulators, confirmation, counter-screen for NR2E3 agonist project, cell-based, luminescence, CHO-S, high throughput; shares compounds with NR2E3 ag-1; inhibition, % at 3.98 µM; actives 29% (n = 2,300); CHO-S GAL4-VP16 luciferase reporter;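 active = mean inhibition above a cutoff equal to the average over all tested compounds plus one standard deviation, cut at about 70% in these data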;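 note: luciferase from a UAS reporter driven by GAL4-VP16 transactivation; 0% = DMSO with VP16-transfected cells and 100% = DMSO with cells lacking VP16; higher means less reporter light so more repression of VP16 activity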
An asterisk follows results filed as active.

How did COC(C(=O)C(O)C(C)O)C1Cc2cc3cc(OC4CC(OC5CC(O)C(O)C(C)O5)C(O)C(C)O4)c(C)c(O)c3c(O)c2C(=O)C1OC1CC(OC2CC(OC3CC(O)C(OC)C(C)O3)C(O)C(C)O2)C(O)C(C)O1 (stereo unspecified) do in these assays?
NR2E3 ag-1: 96*; NR2E3 ag conf: 93*; GAL4-VP16 luc: 75*

Results for Cn1nc(CC(=O)Nc2ccccc2F)c2ccccc2c1=O ?
EP2 modulator: -42; PGE2 EP2 inh: 17

Results for Cc1cc(-c2cnc(C)nc2C2CCCN(CC(=O)Nc3cc(C)on3)C2)on1 (stereo unspecified) ?
EP2 modulator: -8

How did Cc1[nH]c2ccc(-c3nnc(SCc4ccccc4F)o3)cc2c1C do in these assays?
EP2 modulator: -27; PGE2 EP2 inh: 17

Results for COc1ccc2oc(=O)c(C(=O)N(C)C3=C(C#N)CCC3)cc2c1 ?
EP2 modulator: -17; PGE2 EP2 inh: 13

How did COc1ccc(Cl)cc1NC(=O)C1CC(c2ccc(Cl)cc2)=NO1 (stereo unspecified) do in these assays?
EP2 modulator: 15; PGE2 EP2 inh: 8

Results for Cc1ccc(C(=O)Nc2cccc(C(=O)NCc3ccco3)c2)cc1 ?
GASC-1 inh: 2; Furin inh: -7; NR2E3 ag-1: 56; EP2 modulator: -24; NR2E3 ag-2: 0; PGE2 EP2 inh: 11; NR2E3 ag conf: 19; GAL4-VP16 luc: -4

What do the screens show for `C/C(N[O-])=C(\C)[N+]([O-])=[Co].C/C(N[O-])=C(\C)[N+]([O-])=[Co].CC(=N\[O-])/C(C)=N/[O-].CC(=N\[O-])/C(C)=N/[O-].[CH3-].[CH3-]`?
EP2 modulator: 11; PGE2 EP2 inh: 29

How did Cc1cc(SC(C)C(=O)NCC(=O)Nc2ccc(F)c(F)c2F)nc2ccccc12 (stereo unspecified) do in these assays?
GASC-1 inh: 25; Furin inh: -9; NR2E3 ag-1: -14; EP2 modulator: 31; NR2E3 ag-2: 2; PGE2 EP2 inh: 12

Results for O=c1cc(C(F)(F)F)[nH]c2ccc(OC(F)(F)F)cc12 ?
GASC-1 inh: -6; Furin inh: -15; NR2E3 ag-1: 79*; EP2 modulator: -26; NR2E3 ag-2: 1; PGE2 EP2 inh: 9; NR2E3 ag conf: 100*; GAL4-VP16 luc: 73*

How did CCCNC(=O)Cn1nc(C)n2c(cc3ccsc32)c1=O do in these assays?
EP2 modulator: -12

Results for N#CC1=C(N)Oc2n[nH]c(-c3ccc(C4CCCCC4)cc3)c2C1c1ccc2c(c1)OCO2 (stereo unspecified) ?
EP2 modulator: -20; PGE2 EP2 inh: 16

Results for Cc1ccc(N2CC(C(=O)Nc3nccs3)CC2=O)cc1Cl (stereo unspecified) ?
GASC-1 inh: -5; Furin inh: -17; NR2E3 ag-1: 48; EP2 modulator: -14; NR2E3 ag-2: 2; PGE2 EP2 inh: 3; NR2E3 ag conf: 59; GAL4-VP16 luc: 21

What do the screens show for `CCOC(CN=c1nc(N(C)C)ss1)OCC`?
NR2E3 ag-1: 89*; NR2E3 ag conf: 17; GAL4-VP16 luc: 3

What do the screens show for `Cc1ncsc1C(=O)N[C@@H](C)Cn1nnc2ccccc21`?
EP2 modulator: -4; PGE2 EP2 inh: 4

Results for Cc1nnc(SCc2ccccc2)nc1-c1ccccc1 ?
GASC-1 inh: 9; NR2E3 ag-1: -109; NR2E3 ag-2: 4; PGE2 EP2 inh: 17

Results for Fc1ccc2[nH]c3c(NCc4ccccc4)ncnc3c2c1 ?
GASC-1 inh: 0; NR2E3 ag-1: 90*; NR2E3 ag-2: -2; NR2E3 ag conf: 97*; GAL4-VP16 luc: 87*

Results for CCOC(=O)/C(=C/C=C1\Sc2cc(C)c(C)cc2N1CC)C(C)=O ?
GASC-1 inh: -10; Furin inh: 16; NR2E3 ag-1: 0; EP2 modulator: -104; PGE2 EP2 inh: 11

What do the screens show for `c1ccc2c(N3CCCCC3)nc(N3CCCC3)nc2c1`?
GASC-1 inh: 0; Furin inh: -9; NR2E3 ag-1: -32; EP2 modulator: 2; NR2E3 ag-2: 3; PGE2 EP2 inh: 6

What do the screens show for `Cc1ccc(NC(=O)CSc2nnc(-c3ccc(Cl)cc3)n2C)c(Br)c1`?
EP2 modulator: -7; PGE2 EP2 inh: 18

What do the screens show for `CC(=O)c1sc(-c2ccc(F)cc2)cc1NS(=O)(=O)c1ccc(C)cc1`?
GASC-1 inh: -2; Furin inh: -11; NR2E3 ag-1: -1; EP2 modulator: -12; NR2E3 ag-2: -1; PGE2 EP2 inh: 19

Results for Cn1c(-c2ccc(Br)o2)nc2ccccc21 ?
GASC-1 inh: -10; Furin inh: -10; NR2E3 ag-1: -106; EP2 modulator: 3; NR2E3 ag-2: -2; PGE2 EP2 inh: 14

What do the screens show for `COc1ccccc1NC(=O)CSc1nnc2c3c4c(sc3nc(C)n12)CCCC4`?
EP2 modulator: -67; PGE2 EP2 inh: 10

How did CCCCOC(=O)C(C)Nc1n[nH]c(=S)[nH]c1=O (stereo unspecified) do in these assays?
GASC-1 inh: -19; Furin inh: -31; EP2 modulator: 6; NR2E3 ag-2: -1; PGE2 EP2 inh: 36

How did CCOC(=O)c1cnc(-n2nc(C)cc2C)nc1NCCc1ccccc1 do in these assays?
GASC-1 inh: -2; Furin inh: -4; NR2E3 ag-1: 86*; EP2 modulator: 26; NR2E3 ag-2: 3; PGE2 EP2 inh: 2; NR2E3 ag conf: 12; GAL4-VP16 luc: -7

How did Cc1cc2nc(C3CCCN3C(=O)c3n[nH]c4c3CCCC4)[nH]c2cc1C (stereo unspecified) do in these assays?
EP2 modulator: 12

Screens deposited in PubChem by several laboratories.
